Experiments:
Mus musculus = assay: Tested for intraperitoneal lethal dose in OF1 mice after 30 days; assay type: functional; conditions: ip, 720 h
Procedure, shortened: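 Mice (OF1) dosed intraperitoneally and followed for 30 days. LD50 derived by Probit analysis, with the dose range set in a preliminary study.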

Homo sapiens [1] = species: Homo sapiens; assay: Effective dose required to inhibit 50% of HIV-1 Ba-L-infected MDM''s at 0.01 uM; assay type: functional
[2] = Percent increase in intracellular GSH level at 250 uM in 24 hr treated human macrophage-derived monocytes (MDMs); assay type: functional
Procedure, shortened: (§1)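 Human MDMs from healthy-donor PBMCs (Ficoll-Hypaque gradient; monocytes split from PBLs by countercurrent centrifugal elutriation; 7 days differentiation). Cultured in DMEM Glutamax with 10% heat-inactivated FCS plus penicillin/streptomycin/neomycin. Treated 24 h, then lysed; GSH measured by Griffith's method and normalised to protein (Bradford). Run in triplicate across five independent experiments (n=15).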

Homo sapiens [3] = species: Homo sapiens; assay: Effective dose required to inhibit 90% of HIV-1 Ba-L-infected MDM''s at 0.001 uM; assay type: functional
[4] = Percent increase in intracellular GSH level at 1000 uM in 24 hr treated human macrophage-derived monocytes (MDMs); assay type: functional; procedure, shortened: as §1
[5] = Percent increase in intracellular GSH level at 100 uM in 24 hr treated human macrophage-derived monocytes (MDMs); assay type: functional; procedure, shortened: as §1
Homo sapiens [6] = species: Homo sapiens; assay: Effective dose required to inhibit 70% of HIV-1 Ba-L-infected MDM''s at 0.001 uM; assay type: functional
[7] = Tested for cytotoxic concentration in human macrophage-derived monocytes (MDMs) at 24 hr treatment; assay type: cell-based
Procedure, shortened: (§2)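 Human MDMs from donor PBMCs (elutriated monocytes, 7 days differentiation) exposed to the compound for 24 h or 12 days. Cytotoxicity read by neutral-red uptake; CC50 taken as the mean of three independent experiments, each in triplicate.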

[8] = Effect on intracellular GSH content at 250 uM in human macrophage-derived monocytes (MDMs); assay type: functional; procedure, shortened: as §1
Homo sapiens [9] = species: Homo sapiens; assay: Effective dose required to inhibit 90% of HIV-1 Ba-L-infected MDM''s at 0.01 uM; assay type: functional
Homo sapiens [10] = species: Homo sapiens; assay: Effective dose required to inhibit 50% of HIV-1 Ba-L-infected MDM''s at 0.001 uM; assay type: functional
Homo sapiens [11] = species: Homo sapiens; assay: Effective dose required to inhibit 70% of HIV-1 Ba-L-infected MDM''s at 0.01 uM; assay type: functional
[12] = Percent increase in intracellular GSH level at 10 uM in 24 hr treated human macrophage-derived monocytes (MDMs); assay type: functional; procedure, shortened: as §1
[13] = Tested for cytotoxic concentration in human macrophage-derived monocytes (MDMs) after 12 days; assay type: cell-based; procedure, shortened: as §2

CC(=O)N[C@@H](CS)C(=O)NCCSC(C)=O
LD50 (Mus musculus): 700 mg/kg | ED50 (Homo sapiens [1]): 50 µM | GSH [2]: 165% | ED90 (Homo sapiens [3]): 75 µM | GSH [4]: 140% | GSH [5]: 75% | ED70 (Homo sapiens [6]): 15 µM | CC50 at 24 h [7]: > 5000 µM | GSH [8]: 480% | ED90 (Homo sapiens [9]): 190 µM | ED50 (Homo sapiens [10]): 3 µM | ED70 (Homo sapiens [11]): 90 µM | GSH [12]: 0% | CC50 at 288 h [13]: 635 µM

CC(=O)N[C@@H](CS)C(=O)O.NCCS
GSH [8]: 190%

NCCS [CYSTEAMINE]
GSH [8]: 200%

CC(=O)N[C@@H](CS)C(=O)O [ACETYLCYSTEINE]
GSH [8]: 200%
